A value given as a limit tells only on which side of the number the result lay.

The subject of series [1] is HL-60. Nature of the series: Cytotoxicity against human HL60 cells after 46 hrs by MTT assay. It counts as functional, cell-based. The note with it: HL-60, 46 h. An outline of the steps:
(§1)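 MTT read-out of survival in cells treated with test compound and compared with untreated control cells. IC50 is the concentration that lowers the surviving cell fraction to 50% of control. Values are means (μM) ± standard deviation from 3 experiments, each run in quintuple. Cancer-line IC50s were compared with normal-cell (HUVEC) IC50s by unpaired t-test.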

The test system of series [2] is NALM-6. Nature of the series: Cytotoxicity against human NALM6 cells after 46 hrs by MTT assay. It counts as functional, cell-based. The following applies: NALM-6, 46 h. Put shortly: as §1
Series [3] in a line: Lipophilicity, log P of the compound by HPLC analysis. Format: physicochemical.
Series [4] relates to HUVEC. Nature of the series: Cytotoxicity against HUVEC after 46 hrs by MTT assay. The following applies: Homo sapiens. It counts as cell-based. An outline of the steps: as §1
Series [5] relates to WM-115. Nature of the series: Cytotoxicity against human WM115 cells after 46 hrs by MTT assay. Format: functional, cell-based. The following applies: WM-115, 46 h. An outline of the steps:
as §1

Regarding `O=C1/C(=C/c2ccncc2)C(c2ccccc2)Oc2ccccc21` (stereo unspecified), the IC50 in series [1] turned out to be 0.9 µM; in series [2], 1.6 µM; in series [4] it was 5.77 µM; in series [5] it was 6.3 µM. The compound also had a logP in series [3] of 2.98.

Consider `O=C1/C(=C\c2ccncc2)C(c2ccccc2)Oc2ccccc21` (stereo unspecified), for which the IC50 came out at 1.1 µM in series [1], 0.7 µM in series [2], 5.14 µM in series [4] and 4.6 µM in series [5]. Besides, in series [3], the log partition coefficient (logP) amounted to 2.85.

As for `O=C1/C(=C/c2ccc(O)cc2)COc2ccccc21`, the 50% inhibitory concentration (IC50) in series [1] is 5.7 µM; in series [2], 32.3 µM; in series [5] it was 69 µM. In series [3], this compound gave a logP of 3.1.

Turning to `O=C1/C(=C/c2ccccc2)COc2ccccc21`, the results for the IC50 in series [1], in series [2] and in series [5] were 5.4 µM, 6.2 µM and 53.7 µM, respectively. The compound further yielded a logP in series [3] of 3.07.

For the compound `O=c1c(Cc2ccc(O)cc2)coc2ccccc12`, the IC50 in series [1] stood at 46.7 µM; in series [2], 49.8 µM; in series [5], 57.2 µM. In series [3], this compound registered a logP of 3.33.

On to `O=C1/C(=C\c2ccccc2)C(c2ccccc2)Oc2ccccc21` (stereo unspecified), for which the IC50 in series [1] is 27.3 µM; in series [2], more than 1000 µM; in series [5], 52.6 µM. Moreover, the lipophilicity (logP) in series [3] is 3.9.

For the compound `O=C1/C(=C/c2ccccc2)C(c2ccccc2)Oc2ccccc21` (stereo unspecified), the IC50 was determined as 33.3 µM in series [1], 29.5 µM in series [2] and 59.4 µM in series [5]. This compound also came in with a logP in series [3] of 3.9.

As to `O=C1/C(=C\c2ccccc2)C(c2ccccc2)Oc2ccc(O)cc21` (stereo unspecified), the 50% inhibitory concentration (IC50) in series [1] amounted to 7.3 µM; in series [2] it was 58.8 µM; in series [5], 9.1 µM. For the same compound, the logP in series [3] is 3.45.

As for `O=C1/C(=C/c2ccccc2)C(c2ccccc2)Oc2ccc(O)cc21` (stereo unspecified), the IC50 in series [1] stood at 5.8 µM; in series [2] it was 8.7 µM; in series [5], 44.5 µM. For the same compound, the logP in series [3] is 3.5.

Regarding `Cc1ccc(/C=C2\C(=O)c3ccccc3OC2c2ccccc2)cc1` (stereo unspecified), the results for the IC50 in series [1], in series [2] and in series [5] were 40.8 µM, more than 1000 µM and 57 µM, respectively. In series [3], the log partition coefficient (logP) was determined as 4.39.

Consider `Cc1ccc(/C=C2/C(=O)c3ccccc3OC2c2ccccc2)cc1` (stereo unspecified), for which the values for the IC50 in series [1], in series [2] and in series [5] were 40.9 µM, 51.4 µM and 60.1 µM, respectively. In series [3], this compound displayed a logP of 4.36.

For the compound `O=C1/C(=C\c2ccc(Cl)cc2)C(c2ccccc2)Oc2ccccc21` (stereo unspecified), the IC50 in series [1] is more than 1000 µM; in series [2] it was more than 1000 µM; in series [5], 27.4 µM. Further, in series [3], the log partition coefficient (logP) worked out at 4.53.

Turning to `O=C1/C(=C/c2ccc(Cl)cc2)C(c2ccccc2)Oc2ccccc21` (stereo unspecified), the 50% inhibitory concentration (IC50) in series [1] came to 5.8 µM; in series [2] it was 7.4 µM; in series [5], 52 µM. For the same compound, the logP in series [3] was 4.46.

Turning to `O=C1/C(=C\c2ccc(Br)cc2)C(c2ccccc2)Oc2ccccc21` (stereo unspecified), the half-maximal inhibitory concentration (IC50) in series [1] was more than 1000 µM; in series [2] it was more than 1000 µM; in series [4], 29.1 µM; in series [5] it was 32.6 µM. The compound further yielded a logP in series [3] of 4.71.

Turning to `O=C1/C(=C/c2ccc(Br)cc2)C(c2ccccc2)Oc2ccccc21` (stereo unspecified), the half-inhibitory concentration (IC50) came to 5.7 µM in series [1], 6.9 µM in series [2], 7.23 µM in series [4] and 25.9 µM in series [5]. In series [3], this compound came in with a lipophilicity (logP) of 4.46.

For `O=C1/C(=C\c2ccccc2)COc2ccccc21`, the concentration for half-maximal inhibition (IC50) in series [1] turned out to be 6.7 µM; in series [2], 5.5 µM; in series [5] it was 13.5 µM. In addition, the lipophilicity (logP) in series [3] was determined as 2.89.

For `O=C1/C(=C\c2ccc(O)cc2)COc2ccccc21`, the IC50 came out at 6.5 µM in series [1], 466 µM in series [2] and 12.1 µM in series [5]. This compound also yielded a logP in series [3] of 2.92.

With `O=c1c(Cc2ccc([N+](=O)[O-])cc2)coc2ccccc12`, the concentration for half-maximal inhibition (IC50) in series [1] is 2.4 µM; in series [2], 5 µM; in series [4], 5.4 µM; in series [5], 6.1 µM. In series [3], the logP is 3.93.

With `N#Cc1ccc(Cc2coc3ccccc3c2=O)cc1`, the 50% inhibitory concentration (IC50) was 3.8 µM in series [1], 4.8 µM in series [2] and 6.3 µM in series [5]. The log partition coefficient (logP) in series [3] was found to be 3.58.

Turning to `O=c1c(Cc2ccc(F)cc2)coc2ccccc12`, the results for the concentration for half-maximal inhibition (IC50) in series [1], in series [2] and in series [5] were 19.1 µM, 8.2 µM and 53.2 µM, respectively. Also, in series [3], the log partition coefficient (logP) stood at 4.02.

For `O=c1c(Cc2cccc(O)c2)coc2ccccc12`, the IC50 in series [1] came to 6.3 µM; in series [2], 7.3 µM; in series [5], 17.6 µM. In addition, the logP in series [3] was 3.31.

Turning to `O=C1CCOc2ccccc21` [CHROMANONE], the 50% inhibitory concentration (IC50) in series [1] was 677 µM; in series [2], 674 µM; in series [5], more than 1000 µM.

For `O=C1CC(c2ccccc2)Oc2ccccc21` (stereo unspecified) [FLAVANONE], the IC50 in series [1] was found to be 51.1 µM; in series [2], 57.6 µM; in series [5], 71.2 µM.

With `O=C1C[C@@H](c2ccc(O)cc2)Oc2cc(O)cc(O)c21` [NARINGENIN], the half-maximal inhibitory concentration (IC50) is 414 µM in series [1], 426 µM in series [2] and 525 µM in series [5].

In the case of `O=c1c(O)c(-c2ccc(O)c(O)c2)oc2cc(O)cc(O)c12` [QUERCETIN], the half-maximal inhibitory concentration (IC50) was determined as 58 µM in series [1], 77.1 µM in series [2] and 178 µM in series [5].

The record behind these values is ChEMBL document CHEMBL2401718, “Structure-cytotoxic activity relationship of 3-arylideneflavanone and chromanone (E,Z isomers) and 3-arylflavones” (Bioorg Med Chem Lett, 2013).
